Experiment: Toxicity liver stage against HepG2, at 10uM
Format: cell-based
Set-up: test concentration 10 uM, cell line HepG2-A16-CD81EGFP
Settings: human, HepG2-A16-CD81EGFP cells; read-out: INHIBITION
Method in brief: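 Uninfected HepG2-A16-CD81EGFP cells, 3 × 10^3 per well, 1536-well, plated on prespotted compound at 10 μM final, parasite-free screening media added to match infected plates; puromycin 10 μM positive, DMSO 0.5% negative; run in parallel with 48 h PbLuc assay at 37 °C, 5% CO2; viability by CellTiter-Glo luminescence, normalized to controls.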

| Compound | cytotoxicity at 10 µM [%] |
| --- | --- |
| COc1ccccc1CNC(=O)CS(=O)(=O)Cc1ccccc1 | 3.26 |
| CCCn1cnc2c1CN(C(=O)c1ccc(F)cc1)[C@H](C(=O)OC)C2 | 4.94 |
| CCN(CC)C1(Cc2cc(-c3cccc(O)c3)on2)COC1 | 7.71 |
| F[C@@H]1CN(CC2CCCCC2)C[C@@H]1OCc1nc2ccccc2o1 | 1.9 |
| O=C(Cc1ccc(F)cc1)NCC(O)(c1cccs1)C1CC1 (stereo not given) | -39.3 |
| COc1cc(C(=O)NCCc2ccc(OC)c(OC)c2)on1 | 1.84 |
| COC1(CNC(=O)c2ccc(F)c(F)c2)CCSC1 (stereo not given) | -2.11 |
| O=C(c1ccoc1)N1CCC2(CC1)C(=O)N(CC1CC1)c1ccccc12 | 10.7 |
| O=C1CC2(CCCCN2C(=O)c2ccccc2)CN1CC1CC1 (stereo not given) | 3.85 |
| O=C(c1cscn1)N1CCC2(CCN(S(=O)(=O)c3ccccc3)C2)C1 (stereo not given) | 11 |
| O=C([C@@H]1CCO[C@@H]2CCN(Cc3ccco3)C[C@H]21)N1CCCCO1 | 9.76 |
| CNC(=O)CCc1cc(C2CCCN2C(=O)CO)nc(C)n1 (stereo not given) | -0.785 |
| CC(C)N1CC(c2ccnc(Nc3nccs3)n2)C1 | 1.18 |
| CC(C(=O)N1CCOCC1)n1nc(-c2cccs2)cc(N)c1=O (stereo not given) | 8.74 |
| CN(C)C(=O)C1CN(c2ccncn2)CCN(C2CCOCC2)C1 (stereo not given) | -0.621 |
| COc1ccc(SCC2CNc3nc4ccccc4c(=O)n32)cc1 (stereo not given) | 7.69 |
| CN1CCOC(C(=O)N(C)c2ccc3c(c2)CCO3)C1 (stereo not given) | -45.4 |
| CC(OCC1CC1)C(=O)Nc1ccn(Cc2ccccc2)n1 (stereo not given) | 11.9 |
| CC(OCC1CC1)C(=O)N1CCCN(c2cccnn2)CC1 (stereo not given) | 8.13 |
| CCN(CC(C)O)C(=O)Nc1cnn(CCOC)c1 (stereo not given) | -11.6 |
| O=C1CSCN1Cc1nc(-c2ccc(N3CCCCC3)cc2)no1 | -6.79 |
| CSCCC(NC(N)=O)C(=O)NCc1cnn(-c2ccccc2)c1 (stereo not given) | 5.79 |
| Cn1cc(C2CCCN2C(=O)CS(=O)(=O)C2CCCC2)cn1 (stereo not given) | -4.8 |
| CCC(C)(CC(=O)OC)NC(=O)c1ccc2[nH]ccc2c1 (stereo not given) | -2.8 |
| CCc1nnc2n1CCN(C(=O)CCOc1ccc(C)cc1C)C2 | 2.93 |
| COCc1nccc(C2CCCN(Cc3ccc(SC)cc3)C2)n1 (stereo not given) | 23.4 |
| Cc1cccc(N(C)S(=O)(=O)c2cc(C(=O)O)cs2)c1C | -0.731 |
| Cc1nn(C)c(C)c1OCC(=O)NCC(O)c1ccsc1 (stereo not given) | 2.27 |

| Compound | cytotoxicity at 10 µM [%] |
| --- | --- |
| O=C(CCCNCc1ccc(Cl)c2cccnc12)NC1CC1 | -4.76 |
| CCOCCC(=O)NC1(c2cccc(Br)c2)CC1 | 7.53 |
| CC(C)(C)c1nnc(CN2CCN(C(=O)N3CCCCC3)CC2)o1 | 2.44 |
| Cc1cc(=O)n2ncnc2n1CC(O)c1cc(Cl)ccc1Cl (stereo not given) | 3.19 |
| CCN(CC)c1ccc(NS(=O)(=O)c2cnn(C(C)C)c2)cn1 | 5.02 |
| Cc1cc(C)n(CC2CN(CCc3ccncc3)CCO2)n1 (stereo not given) | 0.347 |
| Cc1ccc(C(=O)NCC(O)c2cnn(C)c2)c(Br)c1 (stereo not given) | -6.53 |
| Cc1cc(C(=O)N2CCN(CC(O)Cn3cccn3)CC2)c(C)o1 (stereo not given) | -4.76 |
| Cc1ccc(NC(=O)C2CCc3ccccc3N2)cc1 (stereo not given) | -5.57 |
| CCCOC1CCCN(C(=O)c2[nH]nc(C)c2Br)C1 (stereo not given) | 0.595 |
| Cc1cc(CN(Cc2ccccc2)C(C)CN2CCOCC2)no1 (stereo not given) | 4.69 |
| CNC(=O)NC(=O)CCSc1ccccc1C | 4.11 |
| CCc1noc(CCCC(=O)Nc2cc(C(F)(F)F)c[nH]c2=O)n1 | -4.84 |
| Cc1nnc2n1CCN(C(=O)CN1C(=O)CSc3ccccc31)C2 | 0.442 |
| O=C(Nc1cccnc1-n1cccn1)N1CCCC(N2CCCC2)C1 (stereo not given) | 8.53 |
| Cn1cc(NC(=O)c2ccccn2)cc(Br)c1=O | -12.8 |
| CCc1nnc2n1CCN(C(=O)c1csc(-c3cnn(C)c3)n1)C2 | 6.41 |
| O=c1cc(CN2CCCC2)nc2n1CCCN(S(=O)(=O)C1CC1)C2 | -3.56 |
| COc1ncnc2c1CCN(CC1CCOC1)CC2 (stereo not given) | -68.9 |
| COCCC1COC2(CCN(C(=O)c3ccco3)CC2)C1 (stereo not given) | 3.63 |
| CN(C)C(C(=O)N1CCN(CCn2cccc2)CC1)c1ccc(F)cc1 (stereo not given) | -14.9 |
| CCCN1CCCn2nc(CNS(=O)(=O)c3cccc(F)c3)cc2C1 | -13.1 |
| COc1cccc2ccc(CN3CCN(c4cccnc4)CC3)nc12 | -8.66 |
| Cn1ccnc1CN(CCO)Cc1ccc(C(F)(F)F)cc1 | -17.3 |
| CCCn1cc(-c2cc(C(=O)N(C)C)c3ccc(OC)cc3n2)cn1 | 6.22 |
| O=C(O)[C@@H]1CN(Cc2cnc(C3CCCCC3)nc2)C[C@H]1C1CC1 | -10 |
| COCCN1CCC(CN(CC2CCCO2)C(=O)C2CCOCC2)CC1 (stereo not given) | -0.401 |

Reference: ChEMBL document CHEMBL4513216, “Probing the Open Global Health Chemical Diversity Library for Multistage-Active Starting Points for Next-Generation Antimalarials” (ACS Infect Dis, 2020)
